Source: ChEMBL document CHEMBL1955716, “Synthesis and evaluation of CS-2100, a potent, orally active and S1P(3)- sparing S1P(1) agonist” (Eur J Med Chem, 2012)
Active and inactive are the calls of the source. No cut-off for these calls is given here.

Columns and labels:
[1] = Agonist activity at rat S1P3 receptor expressed in CHO-K1 cells assessed as induction of GTPgammaS binding; assay type: cell-based
Procedure, shortened: (§1)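 Membranes from CHO cells expressing rat or human S1P1 or S1P3, homogenized in 5 mM Tris–HCl pH 7.4, 0.25 M sucrose, 1 mM EDTA, 1 mM EGTA and spun at 100,000 × g for 60 min at 4 °C. Serial compound dilutions added to 1–10 µg protein/well, and [35S]GTPγS binding measured. EC50 is the midpoint between vehicle binding ratio and maximal response. Selectivity is the S1P3/S1P1 EC50 ratio.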

[2] = system: Rhesus monkey; experiment: Drug metabolism in po dosed monkey plasma assessed as 4-PBA level; assay type: ADME, organism-based, Macaca mulatta; conditions: in vivo
[3] = system: Mus musculus; experiment: Antimultiple sclerosis activity in C57BL/6J mouse assessed as reduction of experimental autoimmune encephalomyelitis score at 1 mg/kg, po qd for 23 days; assay type: functional, organism-based; design: dose 1 mg/kg
[4] = system: Rattus norvegicus; experiment: Immunomodulatory activity in Lewis rat assessed as decrease in peripheral blood lymphocyte numbers at 0.1 to 1 mg/kg, po after 24 to 48 hrs; assay type: functional, organism-based
Procedure, shortened: (§2)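 Male Lewis rats, 5 weeks old, 5 per group. Single oral dose (0.1 or 1 mg/kg) suspended in 1% w/v methyl cellulose #400 at 5 ml/kg; vehicle controls. Postcaval vein blood taken under ether anesthesia at 0.5–48 h into EDTA tubes. Absolute lymphocytes counted on a full blood count analyzer, expressed relative to vehicle control, mean ± SE.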

[5] = Tmax in Lewis rat at 1 mg/kg, po; assay type: ADME, organism-based; design: dose 1 mg/kg, route oral; conditions: in vivo
Procedure, shortened: (§3)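 Male Lewis rats given a single oral dose (0.1 or 1 mg/kg) suspended in 1% methyl cellulose; plasma taken from the blood samples of the lymphocyte-count study, 5 rats per time point up to 72 h. Drug quantified by LC–MS/MS after solid-phase extraction on a C18 column. Noncompartmental parameters calculated from mean concentrations.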

[6] = Cmax in Lewis rat at 0.1 mg/kg, po; assay type: ADME, organism-based; design: dose 0.1 mg/kg, route oral; conditions: in vivo; procedure, shortened: as §3
[7] = target: Sphingosine 1-phosphate receptor 1 (Rattus norvegicus, UniProt P48303); experiment: Agonist activity at rat S1P1 receptor expressed in CHO-K1 cells assessed as induction of GTPgammaS binding; assay type: functional, cell-based; procedure, shortened: as §1
[8] = target: T1, Sphingosine 1-phosphate receptor 4 (Homo sapiens, UniProt O95977); experiment: Agonist activity at human S1P4 receptor; assay type: functional
T1 sequence (O95977 whole entry): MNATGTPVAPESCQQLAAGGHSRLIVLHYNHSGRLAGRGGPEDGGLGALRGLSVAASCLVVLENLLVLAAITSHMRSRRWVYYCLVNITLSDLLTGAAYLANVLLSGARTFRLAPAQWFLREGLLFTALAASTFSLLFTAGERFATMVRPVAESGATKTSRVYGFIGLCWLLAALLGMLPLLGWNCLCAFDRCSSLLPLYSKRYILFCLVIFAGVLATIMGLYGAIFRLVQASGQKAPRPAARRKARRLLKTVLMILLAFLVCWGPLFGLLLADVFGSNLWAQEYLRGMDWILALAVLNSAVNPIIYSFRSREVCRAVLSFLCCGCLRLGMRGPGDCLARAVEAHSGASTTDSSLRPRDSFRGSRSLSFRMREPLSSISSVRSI

[9] = Cmax in C57BL/6J mouse at 1 mg/kg, po; assay type: ADME, organism-based; design: dose 1 mg/kg, route oral; conditions: in vivo
Procedure, shortened: (§4)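 Male C57BL/6J mice given 1 mg/kg orally at 5 ml/kg as a solution in dimethyl acetamide/25% Purebright/water (1/8/1). Plasma assayed by LC–MS/MS after solid-phase extraction, 5 animals per time point. Noncompartmental analysis performed on mean concentrations.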

[10] = target: Sphingosine 1-phosphate receptor 3 (Homo sapiens, UniProt Q99500); experiment: Agonist activity at human S1P3 receptor expressed in CHO-K1 cells assessed as induction of GTPgammaS binding; assay type: functional, cell-based; procedure, shortened: as §1
[11] = system: Rattus norvegicus; experiment: Immunomodulatory activity in Lewis rat assessed as decrease in peripheral blood lymphocyte numbers at 0.1 mg/kg, po after 8 hrs relative to control; assay type: functional; design: scale not given: the % may be the effect or the level left; procedure, shortened: as §2
[12] = Terminal half life in Lewis rat at 0.1 mg/kg, po; assay type: ADME, organism-based; design: dose 0.1 mg/kg, route oral; conditions: in vivo, read-out: beta t1/2 (converted); procedure, shortened: as §3
[13] = Terminal half life in C57BL/6J mouse at 1 mg/kg, po; assay type: ADME, organism-based; design: dose 1 mg/kg, route oral; conditions: in vivo, read-out: beta t1/2 (converted); procedure, shortened: as §4
[14] = Metabolic stability in liver microsomes assessed as degradation of 1,2,4-oxadiazole ring; assay type: ADME, Microsome
[15] = Terminal half life in Lewis rat at 1 mg/kg, po; assay type: ADME, organism-based; design: dose 1 mg/kg, route oral; conditions: in vivo, read-out: beta t1/2 (converted); procedure, shortened: as §3
[16] = system: Rattus norvegicus; experiment: Immunomodulatory activity in Lewis rat assessed as decrease in peripheral blood lymphocyte numbers at 1 mg/kg, po after 8 hrs relative to control; assay type: functional; design: scale not given: the % may be the effect or the level left; procedure, shortened: as §2
[17] = Cmax in Lewis rat at 1 mg/kg, po; assay type: ADME, organism-based; design: dose 1 mg/kg, route oral; conditions: in vivo; procedure, shortened: as §3
[18] = AUC (0 to 72 hrs) in Lewis rat at 0.1 mg/kg, po; assay type: ADME, organism-based; design: time < 72 hr, dose 0.1 mg/kg, route oral; conditions: plasma; procedure, shortened: as §3
[19] = AUC (0 to 72 hrs) in C57BL/6J mouse at 1 mg/kg, po; assay type: ADME, organism-based; design: time < 72 hr, dose 1 mg/kg, route oral; conditions: plasma; procedure, shortened: as §4
[20] = Metabolic stability in liver microsomes assessed as 4-PBA level; assay type: ADME, Microsome
[21] = species: Homo sapiens; experiment: Selectivity ratio of EC50 for human S1P3 receptor to EC50 for human S1P1 receptor; procedure, shortened: as §1
[22] = system: Rattus norvegicus; experiment: Antiarthritic activity in po dosed Lewis rat assessed as reduction of adjuvant-induced right hind foot volume administered as qd for 18 days; assay type: functional; conditions: 432 h, read-out: ID50 (the source's name)
Procedure, shortened: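 Lewis rats injected intradermally with adjuvant (0.05 ml) in the right hind footpad. Oral dosing at 0.1, 0.3, 1 or 3 mg/kg in 1% methyl cellulose, 5 ml/kg, once daily from Day 0 for 18 days; uninjected normal group. Right foot volume measured by plethysmometer on Days 0–18. % inhibition computed against control and normal, and ID50 taken by least-squares regression of % inhibition against log dose at Day 18.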

[23] = target: Sphingosine 1-phosphate receptor 5 (Homo sapiens, UniProt Q9H228); experiment: Agonist activity at human S1P5 receptor; assay type: functional
[24] = system: Mus musculus; experiment: Antimultiple sclerosis activity in C57BL/6J mouse assessed as reduction of experimental autoimmune encephalomyelitis score at 0.3 mg/kg, po qd for 23 days; assay type: functional, organism-based; design: dose 0.3 mg/kg
[25] = Tmax in Lewis rat at 0.1 mg/kg, po; assay type: ADME, organism-based; design: dose 0.1 mg/kg, route oral; conditions: in vivo; procedure, shortened: as §3
[26] = system: Rattus norvegicus; experiment: Drug metabolism in po dosed rat plasma assessed as 4-PBA level; assay type: ADME, organism-based; conditions: in vivo
[27] = Tmax in C57BL/6J mouse at 1 mg/kg, po; assay type: ADME, organism-based; design: dose 1 mg/kg, route oral; conditions: in vivo; procedure, shortened: as §4
[28] = AUC (0 to 72 hrs) in Lewis rat at 1 mg/kg, po; assay type: ADME, organism-based; design: time < 72 hr, dose 1 mg/kg, route oral; conditions: plasma; procedure, shortened: as §3
[29] = species: Rattus norvegicus; experiment: Selectivity ratio of EC50 for rat S1P3 receptor to EC50 for rat S1P1 receptor; procedure, shortened: as §1

Sequence of Sphingosine 1-phosphate receptor 5 (Q9H228 whole entry): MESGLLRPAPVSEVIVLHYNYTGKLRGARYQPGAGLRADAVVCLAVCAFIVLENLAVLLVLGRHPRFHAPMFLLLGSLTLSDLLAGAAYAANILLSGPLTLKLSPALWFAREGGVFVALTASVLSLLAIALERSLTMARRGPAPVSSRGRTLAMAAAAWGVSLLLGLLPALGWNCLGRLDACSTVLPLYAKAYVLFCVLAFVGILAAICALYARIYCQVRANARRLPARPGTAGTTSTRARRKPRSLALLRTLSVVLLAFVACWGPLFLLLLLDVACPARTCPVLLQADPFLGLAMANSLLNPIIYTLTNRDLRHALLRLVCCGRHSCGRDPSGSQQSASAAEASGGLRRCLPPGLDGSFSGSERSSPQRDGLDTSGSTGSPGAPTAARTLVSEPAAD
Sequence of Sphingosine 1-phosphate receptor 3 (Q99500 whole entry): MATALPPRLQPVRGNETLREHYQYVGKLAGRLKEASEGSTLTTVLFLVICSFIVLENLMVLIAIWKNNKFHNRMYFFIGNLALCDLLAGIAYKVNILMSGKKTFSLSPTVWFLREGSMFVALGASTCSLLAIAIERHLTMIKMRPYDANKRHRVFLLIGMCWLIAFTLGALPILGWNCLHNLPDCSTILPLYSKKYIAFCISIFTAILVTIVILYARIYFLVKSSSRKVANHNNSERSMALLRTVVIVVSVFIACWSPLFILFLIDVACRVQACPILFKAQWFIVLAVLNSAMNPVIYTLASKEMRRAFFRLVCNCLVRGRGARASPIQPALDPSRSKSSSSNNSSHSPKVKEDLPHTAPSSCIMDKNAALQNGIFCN
Sequence of Sphingosine 1-phosphate receptor 1 (P48303 whole entry): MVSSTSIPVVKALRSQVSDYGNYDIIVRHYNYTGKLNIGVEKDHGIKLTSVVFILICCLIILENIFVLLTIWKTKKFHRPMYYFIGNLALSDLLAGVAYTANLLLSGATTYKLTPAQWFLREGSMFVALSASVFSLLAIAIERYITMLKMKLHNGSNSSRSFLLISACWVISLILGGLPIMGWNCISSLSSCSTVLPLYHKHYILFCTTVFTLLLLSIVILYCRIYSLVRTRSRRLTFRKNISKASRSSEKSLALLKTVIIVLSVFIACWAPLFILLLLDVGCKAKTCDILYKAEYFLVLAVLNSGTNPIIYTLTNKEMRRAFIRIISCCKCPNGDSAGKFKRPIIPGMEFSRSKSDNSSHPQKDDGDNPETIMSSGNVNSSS

Compound `CCCCCCCCc1ccc(CC[C@](N)(CO)COP(=O)(O)O)cc1` [FTY720-P] has an EC50 [1] of 0.0013 µM.

In the case of `CCc1cc(CN2CC(C(=O)O)C2)sc1-c1noc(-c2ccc(Oc3ccccc3)cc2)n1`, the Drug metabolism [2] is reported as “Active”, the Activity [3] is reported as “Active” and the Activity [4] is reported as “inactive”. The Tmax [5] was 4 h, the Cmax [6] was 0.0174 µg/mL and the EC50 [7] was 0.0015 µM. The EC50 [8] was 0.058 µM, the Cmax [9] was 0.135 µg/mL and the EC50 [10] was over 20 µM. For the same compound, the Activity [11] was 27%, the half-life [12] was 12.4 h and the half-life [13] was 13.9 h. For the same compound, the Stability [14] was “Stable”, the half-life [15] was 8.73 h and the Activity [16] was 11%. It also gave a Cmax [17] of 0.186 µg/mL, an AUC(0-t) at 72 h [18] of 0.268 µg·h/mL and an AUC(0-t) at 72 h [19] of 1.54 µg·h/mL. For the same compound, the Stability [20] was “Stable”, the Ratio EC50 [21] was over 5000 and the ED50 [22] was 0.44 mg/kg. The EC50 [23] was 0.017 µM, the Activity [24] was “Active” and the Tmax [25] was 4 h. The EC50 [1] was 7.4 µM, the Drug metabolism [26] was “Active” and the Tmax [27] was 2 h. The AUC(0-t) at 72 h [28] was 2.67 µg·h/mL.

For `Cc1ccc(CCCC(=O)c2ccc(CC[C@@](C)(N)COP(=O)(O)O)n2C)cc1`, the Ratio EC50 [21] was 320, the EC50 [1] was 0.2 µM and the Ratio EC50 [29] was 100.
